Reference: ChEMBL document CHEMBL1159387, “Absolute stereostructures of new arborinane-type triterpenoids and inhibitors of nitric oxide production from Rubia yunnanensis” (J Nat Prod, 2003)

Legend:
Macrophage [1] = test: Inhibition of nitric oxide production in lipopolysaccharide-activated ddY mouse macrophages at 30 uM relative to control; type: functional
Outline: (§1)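 Peritoneal macrophages from male ddY mice given 4% thioglycolate i.p. 4 days earlier, plated at 5 × 10^5 cells/well in RPMI 1640 with 5% FCS, 1 h at 37 °C; adherent cells (>95% macrophages) then cultured 20 h with 10 µg/mL LPS plus compound (1-100 µM, DMSO final 0.5%). Nitrite in medium measured by Griess reagent; % inhibition versus LPS-only control, IC50 read graphically, N = 4.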

Macrophage [2] = test: Inhibition of nitric oxide production in lipopolysaccharide-activated ddY mouse macrophages at 100 uM relative to control; type: functional; outline: as §1
Macrophage [3] = test: Inhibition of nitric oxide production in lipopolysaccharide-activated ddY mouse macrophages at 10 uM relative to control; type: functional; outline: as §1
Macrophage [4] = test: Inhibition of nitric oxide production in lipopolysaccharide-activated ddY mouse macrophages at 3 uM relative to control; type: functional; outline: as §1
Macrophage [5] = test: Inhibition of nitric oxide production in lipopolysaccharide-activated ddY mouse macrophages at 1 uM relative to control; type: functional; outline: as §1
[6] = Toxicity in lipopolysaccharide-activated ddY mouse macrophages at 100 uM by MTT method; type: cell-based; details: macrophage
Outline: (§2)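 Peritoneal exudate cells from male ddY mice given 4% thioglycolate i.p. 4 days earlier, plated at 5 × 10^5 cells/well in RPMI 1640 with 5% FCS, 1 h at 37 °C. Non-adherent cells washed off. Adherent macrophages exposed to 10 µg/mL LPS plus compound (DMSO, final 0.5%) for 20 h. MTT added for 4 h, formazan dissolved in 2-propanol/0.04 M HCl, read at 570 nm (ref 655 nm). N=4.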

[7] = Toxicity in lipopolysaccharide-activated ddY mouse macrophages by MTT method; type: cell-based; details: macrophage
Outline: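 Thioglycolate-elicited ddY mouse peritoneal macrophages were treated for 20 h with 10 µg/mL LPS plus compound (1-100 µM, 0.5% DMSO final). MTT (5 mg/mL in PBS) was then added for 4 h, and formazan was dissolved in 2-propanol with 0.04 M HCl. Absorbance was read at 570 nm (reference 655 nm), N = 4.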

[8] = Toxicity in lipopolysaccharide-activated ddY mouse macrophages at 30 uM by MTT method; type: cell-based; details: macrophage; outline: as §2
[9] = Inhibition of NOS; outline: as §1

With `CC(=O)OC[C@@]12CC[C@@]3(C)[C@H]4C(=CC[C@]3(C)[C@H]1[C@H](OC(C)=O)C[C@H]2C(C)C)[C@@]1(C)C[C@@H](OC(C)=O)C(=O)C(C)(C)[C@@H]1C[C@@H]4OC(C)=O` the inhibition at 30 µM (Macrophage [1]) was 18.7%, the inhibition at 100 µM (Macrophage [2]) was 23% and the inhibition at 10 µM (Macrophage [3]) was 12.5%. The inhibition at 3 µM (Macrophage [4]) was 7.3% and the inhibition at 1 µM (Macrophage [5]) was 1.7%.

With `CC(=O)OC[C@@]12CC[C@@]3(C)[C@H]4C(=CC[C@]3(C)[C@H]1[C@H](OC(C)=O)C[C@H]2C(C)C)[C@@]1(C)CC[C@H](OC(C)=O)C(C)(C)[C@@H]1C[C@@H]4OC(C)=O` the inhibition at 30 µM (Macrophage [1]) was 0%, the inhibition at 100 µM (Macrophage [2]) was 6.6% and the inhibition at 10 µM (Macrophage [3]) was -1.2%. The inhibition at 3 µM (Macrophage [4]) was 10.6% and the inhibition at 1 µM (Macrophage [5]) was 5.3%.

Molecule `COc1cc(C[C@H]2CO[C@H](c3ccc(O)c(OC)c3)[C@H]2CO)ccc1O` [LARICIRESINOL] has an inhibition at 30 µM (Macrophage [1]) of -8.2%, an inhibition at 100 µM (Macrophage [2]) of 11.9% and an inhibition at 10 µM (Macrophage [3]) of 5.5%. The inhibition at 3 µM (Macrophage [4]) was 3% and the inhibition at 1 µM (Macrophage [5]) was 4%.

In the case of `CC(C)[C@@H]1C[C@@H](O)[C@H]2[C@@]1(CO)CC[C@@]1(C)[C@H]3C(=CC[C@]21C)[C@@]1(C)C[C@@H](O)[C@H](O)C(C)(C)[C@@H]1C[C@@H]3O` [RUBIARBONOL F], the Activity [6] is reported as “Toxic”, the inhibition at 30 µM (Macrophage [1]) is reported as 22% and the inhibition at 100 µM (Macrophage [2]) is reported as 60.4%. The inhibition at 10 µM (Macrophage [3]) was 15.4%, the inhibition at 3 µM (Macrophage [4]) was 7.9% and the inhibition at 1 µM (Macrophage [5]) was 9.6%.

With `Cc1c(O)cc2c(c1O)C(=O)c1ccc(O)cc1C2=O` the Activity [6] was “Toxic”, the inhibition at 30 µM (Macrophage [1]) was 99.5% and the inhibition at 100 µM (Macrophage [2]) was 99.6%. It also gave an inhibition at 10 µM (Macrophage [3]) of 37.5%, an inhibition at 3 µM (Macrophage [4]) of 7.9% and an inhibition at 1 µM (Macrophage [5]) of 4.9%.

In the case of `CC(=O)OC[C@@]12CC[C@@]3(C)[C@H]4C(=CC[C@]3(C)[C@H]1[C@H](O)C[C@H]2C(C)C)[C@@]1(C)C[C@@H](O)[C@H](O)C(C)(C)[C@@H]1C[C@@H]4O`, the inhibition at 30 µM (Macrophage [1]) is reported as -11.1%, the inhibition at 100 µM (Macrophage [2]) is reported as 76.5% and the inhibition at 10 µM (Macrophage [3]) is reported as 4.3%. For the same molecule, the inhibition at 3 µM (Macrophage [4]) was 5.3%, the inhibition at 1 µM (Macrophage [5]) was 17% and the Activity [7] was “Non-toxic”.

For `CC(=O)OC[C@@]12CC[C@@]3(C)[C@H]4C(=CC[C@]3(C)[C@H]1[C@H](O)C[C@H]2C(C)C)[C@@]1(C)CCC(=O)C(C)(C)[C@@H]1C[C@@H]4O` [RUBIARBONONE C], the Activity [6] was “Toxic”, the inhibition at 30 µM (Macrophage [1]) was 8% and the inhibition at 100 µM (Macrophage [2]) was 90.3%. For the same molecule, the inhibition at 10 µM (Macrophage [3]) was -2.3%, the inhibition at 3 µM (Macrophage [4]) was 3.7% and the inhibition at 1 µM (Macrophage [5]) was -2.1%.

In the case of `CC(=O)OC[C@@]12CC[C@@]3(C)[C@H]4C(=CC[C@]3(C)[C@H]1[C@H](O)C[C@H]2C(C)C)[C@@]1(C)C[C@@H](OC(C)=O)[C@H](O)C(C)(C)[C@@H]1C[C@@H]4O`, the inhibition at 30 µM (Macrophage [1]) is reported as -7.9%, the inhibition at 100 µM (Macrophage [2]) is reported as 77.1% and the inhibition at 10 µM (Macrophage [3]) is reported as -12%. For the same molecule, the inhibition at 3 µM (Macrophage [4]) was 21.3%, the inhibition at 1 µM (Macrophage [5]) was 20.2% and the Activity [7] was “Non-toxic”.

`CC(C)[C@@H]1C[C@@H](O)[C@H]2[C@@]1(CO)CC[C@@]1(C)[C@H]3C(=CC[C@]21C)[C@@]1(C)C[C@@H](O)C(=O)C(C)(C)[C@@H]1C[C@@H]3O` gave an inhibition at 30 µM (Macrophage [1]) of 1.8%, an inhibition at 100 µM (Macrophage [2]) of 40.3% and an inhibition at 10 µM (Macrophage [3]) of 2.1%. It also gave an inhibition at 3 µM (Macrophage [4]) of -10.3% and an inhibition at 1 µM (Macrophage [5]) of -9.6%.

With `CC(C)[C@@H]1C[C@@H](O)[C@H]2[C@@]1(CO)CC[C@@]1(C)[C@H]3C(=CC[C@]21C)[C@@]1(C)CC[C@H](O)C(C)(C)[C@@H]1C[C@@H]3O` [RUBIARBONOL A] the Activity [6] was “Toxic”, the inhibition at 30 µM (Macrophage [1]) was 2.9% and the inhibition at 100 µM (Macrophage [2]) was 86.3%. It also gave an inhibition at 10 µM (Macrophage [3]) of -4.2%, an inhibition at 3 µM (Macrophage [4]) of 4.2% and an inhibition at 1 µM (Macrophage [5]) of 6.3%. For the same molecule, the Activity [8] was “Toxic”.

With `COc1cc(O)cc(OC)c1C(=O)O` the inhibition at 30 µM (Macrophage [1]) was 7.2%, the inhibition at 100 µM (Macrophage [2]) was 28% and the inhibition at 10 µM (Macrophage [3]) was 7.5%. For the same molecule, the inhibition at 3 µM (Macrophage [4]) was 9.3% and the inhibition at 1 µM (Macrophage [5]) was 9.5%.

`CNC(=N)NCCC[C@H](N)C(=O)O` [TILARGININE] showed an inhibition at 30 µM (Macrophage [1]) of 34.1%, an inhibition at 100 µM (Macrophage [2]) of 63.1% and an inhibition at 10 µM (Macrophage [3]) of 15%. It also gave an inhibition at 3 µM (Macrophage [4]) of 10.3%, an inhibition at 1 µM (Macrophage [5]) of 5.9% and an IC50 [9] of 57 µM.

With `CC(=O)OC[C@@]12CC[C@@]3(C)[C@H]4C(=CC[C@]3(C)[C@H]1[C@H](O)C[C@H]2C(C)C)[C@@]1(C)C[C@@H](O)C(=O)C(C)(C)[C@@H]1C[C@@H]4O` the inhibition at 30 µM (Macrophage [1]) was -5.8%, the inhibition at 100 µM (Macrophage [2]) was 15.4% and the inhibition at 10 µM (Macrophage [3]) was 0%. The inhibition at 3 µM (Macrophage [4]) was -1.5% and the inhibition at 1 µM (Macrophage [5]) was -1.1%.

Work on `COc1cc([C@H]2c3cc(O)c(OC)cc3C[C@@H](CO)[C@@H]2CO)ccc1O` [ISOLARICIRESINOL] yielded an inhibition at 30 µM (Macrophage [1]) of 5.1%, an inhibition at 100 µM (Macrophage [2]) of 7.5% and an inhibition at 10 µM (Macrophage [3]) of 0.6%. It also gave an inhibition at 3 µM (Macrophage [4]) of -0.6% and an inhibition at 1 µM (Macrophage [5]) of -0.2%.

For `CC(=O)OC[C@@]12CC[C@@]3(C)[C@H]4C(=CC[C@]3(C)[C@H]1[C@H](O)C[C@H]2C(C)C)[C@@]1(C)CC[C@H](O)C(C)(C)[C@@H]1C[C@@H]4O`, the Activity [6] was “Toxic”, the inhibition at 30 µM (Macrophage [1]) was -7.4% and the inhibition at 100 µM (Macrophage [2]) was 25.5%. It also gave an inhibition at 10 µM (Macrophage [3]) of 4.7%, an inhibition at 3 µM (Macrophage [4]) of 11.1% and an inhibition at 1 µM (Macrophage [5]) of 5.2%.

Molecule `CC(=O)OC[C@@]12CC[C@@]3(C)[C@H]4C(=CC[C@]3(C)[C@H]1[C@H](OC(C)=O)C[C@H]2C(C)C)[C@@]1(C)C[C@@H](OC(C)=O)[C@H](OC(C)=O)C(C)(C)[C@@H]1C[C@@H]4OC(C)=O` has an inhibition at 30 µM (Macrophage [1]) of 25.5%, an inhibition at 100 µM (Macrophage [2]) of 28.4% and an inhibition at 10 µM (Macrophage [3]) of 18.7%. For the same molecule, the inhibition at 3 µM (Macrophage [4]) was 9.5% and the inhibition at 1 µM (Macrophage [5]) was 7.7%.

For `CC(C)[C@@H]1C[C@@H](O)[C@H]2[C@@]1(CO)CC[C@@]1(C)[C@H]3C(=CC[C@]21C)[C@@]1(C)CCC(=O)C(C)(C)[C@@H]1C[C@@H]3O` [RUBIARBONONE B], the inhibition at 30 µM (Macrophage [1]) was 16.9%, the inhibition at 100 µM (Macrophage [2]) was 19.7% and the inhibition at 10 µM (Macrophage [3]) was -13.7%. It also gave an inhibition at 3 µM (Macrophage [4]) of -9.7% and an inhibition at 1 µM (Macrophage [5]) of 4.3%.

Molecule `CC(=O)O[C@@H]1C[C@]2(C)C3=CC[C@]4(C)[C@H]5[C@@H]6C[C@@H](C(C)C)[C@@]5(CC[C@@]4(C)[C@@H]3[C@@H](O)C[C@H]2C(C)(C)[C@H]1O[C@@H]1O[C@H](CO)[C@@H](O)[C@H](O)[C@H]1O)CO6` [RUBIANOSIDE I] has an inhibition at 30 µM (Macrophage [1]) of 1.5%, an inhibition at 100 µM (Macrophage [2]) of -3.2% and an inhibition at 10 µM (Macrophage [3]) of -8%. It also gave an inhibition at 3 µM (Macrophage [4]) of -0.3% and an inhibition at 1 µM (Macrophage [5]) of 5.1%.

Molecule `COc1cc(C[C@@H](CO)[C@H](CO)Cc2ccc(O)c(OC)c2)ccc1O` [(+)-SECOISOLARICIRESINOL] has an inhibition at 30 µM (Macrophage [1]) of 0.9%, an inhibition at 100 µM (Macrophage [2]) of -12.5% and an inhibition at 10 µM (Macrophage [3]) of 6.5%. For the same molecule, the inhibition at 3 µM (Macrophage [4]) was -7.3% and the inhibition at 1 µM (Macrophage [5]) was 5.9%.

`COc1cc(C(=O)O)ccc1O` [VANILLIC ACID] showed an inhibition at 30 µM (Macrophage [1]) of -3.6%, an inhibition at 100 µM (Macrophage [2]) of 5.9% and an inhibition at 10 µM (Macrophage [3]) of 8.2%. It also gave an inhibition at 3 µM (Macrophage [4]) of 16.2% and an inhibition at 1 µM (Macrophage [5]) of 5.9%.
